Activity calls are given as the source filed them. The calls are words filed in the database; no cut-off is given here.
What was measured:
RAW264.7 [1] = experiment: Cytotoxicity against mouse RAW264.7 cells after 24 hrs by MTT assay; format: cell-based; conditions: RAW264.7, 24 h
Procedure, shortened: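 Cells were seeded at 10⁵/well and exposed to various concentrations of compound for 24 h. Viability was read by colorimetric MTT assay.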

RAW264.7 [2] = experiment: Antiinflammatory activity against mouse RAW264.7 cells assessed as inhibition of LPS-induced NO production at 5 uM after 24 hrs by Griess assay; format: functional
Procedure, shortened: (§1)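 Single-concentration NO assay: test compounds at 5 µM, reference L-NIL at 20 µM, in LPS-stimulated RAW 264.7 cells. Nitrite in the medium was measured by Griess reaction (A540). Values are means ± SD of three independent experiments.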

RAW264.7 [3] = experiment: Antiinflammatory activity against mouse RAW264.7 cells assessed as inhibition of LPS-induced PGE2 production at 5 uM administered 1 hr prior to LPS-challenge measured after 24 hrs by EIA; format: functional
Procedure, shortened: (§2)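 Single-concentration PGE₂ assay in LPS-stimulated RAW 264.7 cells: test compounds at 5 µM, reference NS398 at 3 µM. PGE₂ in culture media was quantified by EIA. Values are means ± SD of three independent experiments.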

RAW264.7 [4] = experiment: Antiinflammatory activity against mouse RAW264.7 cells assessed as inhibition of LPS-induced NO production after 24 hrs by Griess assay; format: functional, cell-based; conditions: RAW264.7, 24 h
Procedure, shortened: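 Cells were plated at 4 × 10⁵/well in DMEM with 10% FBS at 37 °C, 5% CO₂. They were incubated 24 h with LPS (1 µg/mL) plus compound at 1.60–100 µM. Medium was mixed 1:1 with Griess reagent (sulfanilamide/naphthylethylenediamine in phosphoric acid) for 10 min at room temperature, then A540 was read against fresh medium blanks.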

RAW264.7 [5] = experiment: Antiinflammatory activity against mouse RAW264.7 cells assessed as inhibition of LPS-induced PGE2 production administered 1 hr prior to LPS-challenge measured after 24 hrs by EIA; format: functional, cell-based
Procedure, shortened: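 Cells were pretreated for 1 h with compound at 0.1, 1, 10, 100 or 1000 nM, then given LPS (10 ng/mL) for 24 h. PGE₂ in culture media was quantified by EIA kit. Values are means ± SD of three independent experiments; ANOVA with Dunnett's post hoc test.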

[6] = target: T1, Prostaglandin G/H synthase 2 (Homo sapiens) (UniProt P35354); experiment: Inhibition of LPS-induced recombinant COX2 (unknown origin) activity expressed in mouse RAW264.7 cells at 0.1 to 5 uM after 10 mins; format: cell-based
T1 sequence (whole entry): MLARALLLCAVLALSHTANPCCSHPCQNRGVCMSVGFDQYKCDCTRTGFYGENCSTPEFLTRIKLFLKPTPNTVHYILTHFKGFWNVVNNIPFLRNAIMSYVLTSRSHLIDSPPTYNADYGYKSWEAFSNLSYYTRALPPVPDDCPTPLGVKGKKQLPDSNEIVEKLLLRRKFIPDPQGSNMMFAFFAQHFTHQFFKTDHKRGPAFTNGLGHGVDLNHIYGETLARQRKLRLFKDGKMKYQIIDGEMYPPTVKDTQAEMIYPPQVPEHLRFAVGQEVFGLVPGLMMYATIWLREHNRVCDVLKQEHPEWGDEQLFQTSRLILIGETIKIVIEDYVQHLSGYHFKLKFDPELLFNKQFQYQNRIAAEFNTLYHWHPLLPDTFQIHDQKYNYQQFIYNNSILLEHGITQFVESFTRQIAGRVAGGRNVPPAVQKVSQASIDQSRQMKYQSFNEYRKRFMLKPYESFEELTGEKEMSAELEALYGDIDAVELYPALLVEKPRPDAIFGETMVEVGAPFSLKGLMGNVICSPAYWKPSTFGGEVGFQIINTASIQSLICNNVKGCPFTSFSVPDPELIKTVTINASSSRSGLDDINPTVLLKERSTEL

RAW264.7 [7] = experiment: Antiinflammatory activity against mouse RAW264.7 cells assessed as inhibition of LPS-induced COX2 protein expression administered 1 hr prior to LPS-challenge measured after 24 hrs by SDS-PAGE analysis; format: functional, cell-based
Procedure, shortened: (§3)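 RAW 264.7 macrophages were pretreated for 1 h with or without 0.01, 0.1, 0.5, 1, 5 or 10 µM compound, then stimulated with LPS (10 ng/mL) for 24 h. Cell lysates were run on SDS–PAGE and transferred to PVDF. Blots were probed with iNOS and COX-2 antibodies, with β-actin as internal control.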

[8] = target: T2, Nitric oxide synthase, inducible (Mus musculus) (UniProt P29477); experiment: Inhibition of LPS-induced iNOS activity in mouse RAW264.7 cells at 1 to 10 uM after 12 hrs
T2 sequence (whole entry): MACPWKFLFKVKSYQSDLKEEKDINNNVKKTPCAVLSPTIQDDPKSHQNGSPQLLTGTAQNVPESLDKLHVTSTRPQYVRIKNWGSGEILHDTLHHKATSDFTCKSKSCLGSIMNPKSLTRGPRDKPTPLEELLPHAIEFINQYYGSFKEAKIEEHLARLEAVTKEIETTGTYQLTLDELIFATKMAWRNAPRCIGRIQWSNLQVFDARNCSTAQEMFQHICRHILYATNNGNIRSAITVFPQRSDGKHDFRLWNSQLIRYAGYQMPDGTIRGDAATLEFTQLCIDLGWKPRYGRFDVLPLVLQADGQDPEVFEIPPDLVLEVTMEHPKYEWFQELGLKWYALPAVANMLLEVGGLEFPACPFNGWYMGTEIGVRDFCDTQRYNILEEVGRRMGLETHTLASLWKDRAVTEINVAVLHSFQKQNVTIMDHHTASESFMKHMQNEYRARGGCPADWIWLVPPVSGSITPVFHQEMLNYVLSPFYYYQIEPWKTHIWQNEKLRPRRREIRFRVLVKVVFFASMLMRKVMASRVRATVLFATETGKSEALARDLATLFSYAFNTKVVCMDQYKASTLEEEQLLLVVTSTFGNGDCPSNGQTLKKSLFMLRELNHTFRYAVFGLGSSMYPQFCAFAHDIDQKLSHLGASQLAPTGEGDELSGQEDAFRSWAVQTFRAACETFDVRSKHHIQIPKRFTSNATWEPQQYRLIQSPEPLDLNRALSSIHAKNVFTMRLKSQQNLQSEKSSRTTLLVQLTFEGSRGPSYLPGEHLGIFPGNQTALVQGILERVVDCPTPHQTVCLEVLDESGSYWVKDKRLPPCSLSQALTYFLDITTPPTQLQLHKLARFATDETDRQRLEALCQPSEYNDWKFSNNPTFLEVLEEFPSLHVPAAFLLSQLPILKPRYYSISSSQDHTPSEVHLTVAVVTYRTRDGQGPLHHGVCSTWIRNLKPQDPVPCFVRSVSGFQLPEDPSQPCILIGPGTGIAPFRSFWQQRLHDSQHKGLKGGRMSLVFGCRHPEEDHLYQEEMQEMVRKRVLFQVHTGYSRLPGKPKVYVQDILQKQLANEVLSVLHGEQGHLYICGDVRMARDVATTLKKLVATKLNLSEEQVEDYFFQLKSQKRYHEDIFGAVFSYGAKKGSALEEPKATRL

RAW264.7 [9] = experiment: Antiinflammatory activity against mouse RAW264.7 cells assessed as inhibition of LPS-induced iNOS protein expression administered 1 hr prior to LPS-challenge measured after 24 hrs by SDS-PAGE analysis; format: functional, cell-based; procedure, shortened: as §3
RAW264.7 [10] = experiment: Ratio of L-NIL IC50 to compound IC50 for mouse RAW264.7 cells; format: functional
RAW264.7 [11] = experiment: Antiinflammatory activity against mouse RAW264.7 cells assessed as inhibition of LPS-induced NO production at 20 uM after 24 hrs by Griess assay; format: functional; conditions: RAW264.7, 24 h; procedure, shortened: as §1
RAW264.7 [12] = experiment: Ratio of NS398 IC50 to compound IC50 for mouse RAW264.7 cells; format: functional
RAW264.7 [13] = experiment: Antiinflammatory activity against mouse RAW264.7 cells assessed as inhibition of LPS-induced NO production administered 1 hr prior to LPS-challenge measured after 24 hrs by Griess assay; format: functional, cell-based
Procedure, shortened: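 RAW 264.7 cells were grown in DMEM with 10% FBS, penicillin and streptomycin at 37 °C under 5% CO2, then plated at 4 × 10^5 cells/well. Culture medium was mixed 1:1 with Griess reagent (equal volumes of 1% sulfanilamide in 5% phosphoric acid and 0.1% naphthylethylenediamine·HCl) for 10 min at room temperature, and nitrite was read at 540 nm against fresh-medium blanks.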

RAW264.7 [14] = experiment: Antiinflammatory activity against mouse RAW264.7 cells assessed as inhibition of LPS-induced PGE2 production at 3 uM administered 1 hr prior to LPS-challenge measured after 24 hrs by EIA; format: functional, cell-based; procedure, shortened: as §2

Row | Compound | IC50 (RAW264.7 [1]) | inhibition (RAW264.7 [2]) | inhibition (RAW264.7 [3]) | IC50 (RAW264.7 [5]) | also measured
1 | O=c1oc2cc(OS(=O)(=O)C3CC3)ccc2c2c1CCCCC2 | 20.3 µM | Active | Active | – | –
2 | O=c1oc2cc(OS(=O)(=O)c3ccc(C(F)(F)F)cc3)ccc2c2c1CCCCC2 | > 100 µM | – | – | 0.00645 µM | IC50 (RAW264.7 [4]): 3.84 µM; inhibition at 5 µM (RAW264.7 [2]; RAW264.7, 24 h): 65.8%; inhibition (INH) (RAW264.7 [3]): 91.48%; inhibition [6]: Active; inhibition (RAW264.7 [7]): Dose-dependent effect; inhibition [8]: inactive; inhibition (RAW264.7 [9]): Active; Ratio IC50 (RAW264.7 [10]): 5.24
3 | O=c1oc2cc(OS(=O)(=O)c3ccccc3)ccc2c2c1CCCCC2 | > 100 µM | Active | Active | – | –
4 | CS(=O)(=O)Oc1ccc2c3c(c(=O)oc2c1)CCCCC3 | 90.8 µM | Active | Active | – | –
5 | Cc1ccc(S(=O)(=O)Oc2ccc3c4c(c(=O)oc3c2)CCCCC4)cc1 | > 100 µM | Active | Active | – | –
6 | CCS(=O)(=O)Oc1ccc2c3c(c(=O)oc2c1)CCCCCC3 | 21.5 µM | Active | Active | – | –
7 | CC(=N)NCCCC[C@H](N)C(=O)O [L-NIL] | – | – | – | – | IC50 (RAW264.7 [4]): 20.1 µM; inhibition at 20 µM (RAW264.7 [11]): 50%
8 | O=c1oc2cc(OS(=O)(=O)c3ccc(C(F)(F)F)cc3)ccc2c2c1CCCCCC2 | > 100 µM | Active | – | 0.00604 µM | IC50 (RAW264.7 [4]): 75.3 µM
9 | CCS(=O)(=O)Oc1ccc2c3c(c(=O)oc2c1)CCCCC3 | 23.4 µM | Active | Active | – | –
10 | CCCS(=O)(=O)Oc1ccc2c3c(c(=O)oc2c1)CCCCCC3 | 9.2 µM | Active | Active | 0.00402 µM | IC50 (RAW264.7 [4]): 10 µM; Ratio IC50 (RAW264.7 [12]): 1.74
11 | NS(=O)(=O)Oc1ccc2c3c(c(=O)oc2c1)CCCCC3 [IROSUSTAT] | – | – | – | 0.081 µM | inhibition (RAW264.7 [5]): Dose-dependent effect; IC50 (RAW264.7 [13]): 85.8 µM; inhibition (RAW264.7 [13]): Dose-dependent effect
12 | CS(=O)(=O)Oc1ccc2c3c(c(=O)oc2c1)CCCCCC3 | 24.5 µM | Active | Active | – | –
13 | O=c1oc2cc(OS(=O)(=O)c3ccccc3)ccc2c2c1CCCCCC2 | > 100 µM | Active | – | – | –
14 | CS(=O)(=O)Nc1ccc([N+](=O)[O-])cc1OC1CCCCC1 [NS-398] | – | – | – | 0.00701 µM | inhibition (RAW264.7 [14]): Active
15 | O=c1oc2cc(OS(=O)(=O)C3CC3)ccc2c2c1CCCCCC2 | 10.5 µM | Active | Active | – | –
16 | Cc1ccc(S(=O)(=O)Oc2ccc3c4c(c(=O)oc3c2)CCCCCC4)cc1 | > 100 µM | Active | Active | 0.00675 µM | IC50 (RAW264.7 [4]): 40.7 µM
17 | CCCS(=O)(=O)Oc1ccc2c3c(c(=O)oc2c1)CCCCC3 | 23.9 µM | Active | Active | – | –

Reference: ChEMBL document CHEMBL3102726, “Synthesis of tricyclic fused coumarin sulfonates and their inhibitory effects on LPS-induced nitric oxide and PGE2 productions in RAW 264.7 macrophages” (Bioorg Med Chem Lett, 2014)
